NPY Y1 blocker: blocks the human neuropeptide Y Y1 receptor; inhibition, % at 3.6 µM; HEK293-CNG Y1 cells, membrane potential fluorescence; NPY at EC95, then isoproterenol; actives 1% (n = 200,000); AID 1040; P25929;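 active means inhibition above the campaign mean inhibition of all tested compounds plus 3 SD, cut at about 20% in these data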;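 further: 0% = DMSO wells given NPY plus isoproterenol and 100% = isoproterenol alone without NPY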
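Material: HEK293 Y1/CNG channel cell line; also added: NPY (25 nM), isoproterenol (1 µM), Ro 20-1724 (25 µM); doses: one concentration, 3.6 µM, in 0.4% DMSO; schedule: compound incubation 1 h at room temperature, readout 45 min post-stimulation; technique: membrane potential fluorescence; measure: fluorescence ratio normalized to % inhibition between controls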
Furin inh: inhibitors of human furin; P09958; purified furin, fluorogenic substrate cleavage; inhibition, % at 20 µM or 30 µM; actives 0.061% (n = 220,000); AID 463115; in the data active means inhibition above about 25%
NPY Y2 blocker: antagonists of human neuropeptide Y receptor Y2 | P49146 | NPY-Y2 expressing cells, antagonist mode | inhibition, % at 2.7 µM | actives 0.99% (n = 140,000); in the data active means inhibition above about 17%;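 further: 0% = vehicle with agonist challenge and 100% = reference antagonist with challenge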
KCC2 mod: modulators of human KCC2 chloride dependent transport; Q9H2X9; KCC2 cells, thallium flux FluoZin-2 fluorescence; B-score of Tl+ flux slope (higher = more flux/activation; lower = inhibition) at 10 µM; actives 2.2% (n = 190,000);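 active means thallium flux slope and its plate-corrected score both differing from the plate sample mean at a set confidence after two filtering rounds, in either direction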;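 further: slope of fluorescence scaled to starting intensity during 10 to 20 s after thallium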
Target sequence (Q9H2X9 whole entry, looked up): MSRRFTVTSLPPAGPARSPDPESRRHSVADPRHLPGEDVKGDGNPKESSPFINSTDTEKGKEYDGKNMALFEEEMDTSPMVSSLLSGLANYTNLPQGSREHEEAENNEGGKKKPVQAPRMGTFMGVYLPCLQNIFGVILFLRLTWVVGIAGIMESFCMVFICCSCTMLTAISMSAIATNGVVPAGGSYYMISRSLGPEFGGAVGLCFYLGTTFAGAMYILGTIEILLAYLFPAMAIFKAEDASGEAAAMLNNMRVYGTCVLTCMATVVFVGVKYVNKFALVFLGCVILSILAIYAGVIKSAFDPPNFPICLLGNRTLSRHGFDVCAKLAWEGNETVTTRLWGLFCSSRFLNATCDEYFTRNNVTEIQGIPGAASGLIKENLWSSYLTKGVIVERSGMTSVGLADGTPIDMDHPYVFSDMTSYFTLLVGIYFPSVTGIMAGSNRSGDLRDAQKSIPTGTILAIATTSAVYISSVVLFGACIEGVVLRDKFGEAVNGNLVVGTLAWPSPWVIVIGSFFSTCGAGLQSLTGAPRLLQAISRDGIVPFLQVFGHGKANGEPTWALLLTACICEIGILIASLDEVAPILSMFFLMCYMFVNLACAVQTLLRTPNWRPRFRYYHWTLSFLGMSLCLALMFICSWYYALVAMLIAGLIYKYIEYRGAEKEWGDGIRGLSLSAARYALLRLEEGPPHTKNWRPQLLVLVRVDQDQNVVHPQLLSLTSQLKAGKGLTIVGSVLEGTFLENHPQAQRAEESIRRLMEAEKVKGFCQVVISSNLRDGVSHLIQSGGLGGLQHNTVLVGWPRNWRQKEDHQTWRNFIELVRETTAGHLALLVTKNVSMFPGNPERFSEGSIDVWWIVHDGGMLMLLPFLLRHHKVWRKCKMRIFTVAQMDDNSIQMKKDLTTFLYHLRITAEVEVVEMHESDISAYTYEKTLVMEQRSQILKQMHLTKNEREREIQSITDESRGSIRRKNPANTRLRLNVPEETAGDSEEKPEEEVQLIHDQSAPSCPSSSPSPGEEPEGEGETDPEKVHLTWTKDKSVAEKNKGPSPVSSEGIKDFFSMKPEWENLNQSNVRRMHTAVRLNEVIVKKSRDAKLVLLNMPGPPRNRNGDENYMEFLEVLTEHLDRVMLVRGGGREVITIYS
NPY1 pot ag: potentiators or agonists of human neuropeptide Y receptor Y1 | P25929 | actives 0.37% (n = 220,000) | activation, % at 3.6 µM | NPY-Y1 expressing cells, potentiator/agonist activation; in the data active means activation above about 33%, passing the limit was not always enough;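 further: cells stimulated with NPY at EC10 then isoproterenol at EC100; 0% = low agonist plus stimulus and 100% = saturating agonist plus stimulus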
NPY-Y2 PAM-ag: potentiates or activates human NPY-Y2 receptor; activation, % at 3.6 µM; actives 0.45% (n = 220,000); P49146; cells expressing NPY-Y2, potentiator/agonist read-out; in the data active means activation above about 27%;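 further: cells stimulated with NPY near EC25 plus isoproterenol at EC100; 0% = vehicle plus submaximal agonist and 100% = vehicle plus saturating agonist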
KCC2 sec1: confirmation of human KCC2 transport modulators | shares compounds with KCC2 mod | HEK293-KCC2, thallium flux, FluoZin2 fluorescence; active compounds read high | normalised thallium flux (F/F0 slope) at 10 µM | actives 15% (n = 3,700);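 active means thallium flux slope above the same plate's solvent-only control mean plus 3 SD; inconclusive means the two replicate wells disagree; inactive means no significant difference from solvent-only control wells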
KCC2 bumet counter: bumetanide-insensitive thallium flux in KCC2 cells with ouabain, counter-screen; shares compounds with KCC2 mod; HEK293-KCC2 + bumetanide/ouabain, thallium flux FluoZin2; active compounds read high; normalized thallium flux at 10 µM; actives 49% (n = 3,700); AID 1714;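 active means thallium entry rate above the same plate's blocked-transporter control wells by more than 3 SD; inconclusive means the two repeat wells disagree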;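 further: raw slope of fluorescence over initial fluorescence between 10 and 20 s after thallium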
KCC2 secondary2: KCC2 (human) modulation, second secondary assay; AID 1715; normalized thallium flux at 10 µM; actives 23% (n = 3,700); shares compounds with KCC2 mod; HEK293-KCC2, thallium flux FluoZin2 fluorescence; actives lie on both sides; F/F0 rise rate, 10–20 s post-thallium;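 active means thallium flux slope more than 3 SD above or below the plate's solvent-only control mean, mostly below; inconclusive means the two repeat wells disagreed; inactive means no significant shift from solvent-only controls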;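 further: raw slope with 0.1% DMSO as baseline and bumetanide as block control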
HEK counter1: acts in parental HEK cells, KCC2 counter-screen | thallium flux rate (normalised fluorescence) at 10 µM | HEK293 parental cells, thallium flux FluoZin2, ouabain; baseline-ratio fluorescence slope, 10–20 s after thallium | AID 1716 | actives 46% (n = 3,700) | shares compounds with KCC2 mod;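 active means thallium flux rate significantly above the same plate's solvent-only control wells, beyond their mean plus 3 SD; inconclusive means the two replicate wells gave conflicting results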
KCC2 ouabain: modulates human KCC2 on retest with ouabain. shares compounds with KCC2 mod. HEK293-KCC2, thallium flux FluoZin2 fluorescence; bidirectional: low = inhibitor, high = activator. raw Tl+ flux slope (below DMSO = inhibition, above = activation) at 10 µM. actives 48% (n = 3,700);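 active means thallium flux slope beyond 3 SD from same-plate DMSO control mean in most replicates, usually higher, sometimes lower; inconclusive means repeat tests gave conflicting results; inactive means no significant difference from controls in most replicates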;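 further: slope of initial-normalized fluorescence between seconds 10 and 20 after thallium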
HEK293 Tl flux2: counter-screen for KCC2 modulators: effect in parental HEK293 cells; thallium flux slope at 10 µM; actives 33% (n = 3,700); AID 1718; thallium flux FluoZin-2 fluorescence slope; shares compounds with KCC2 mod;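 active means thallium flux slope above the same plate's solvent-control mean plus 3 SD in both duplicate wells; inconclusive means duplicate wells that disagreed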;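 further: run without ouabain in cells lacking the KCC2 cotransporter; slope of fluorescence scaled to its starting value between 10 and 20 s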
* = called active by the depositor; ? = inconclusive; . = no result given. The list is not random: actives were taken first. Their share in the collection is about 3.7%.

SMILES	NPY Y1 blocker	Furin inh	NPY Y2 blocker	KCC2 mod	NPY1 pot ag	NPY-Y2 PAM-ag	KCC2 sec1	KCC2 bumet counter	KCC2 secondary2	HEK counter1	KCC2 ouabain	HEK293 Tl flux2
CCN(CC)C(=S)SCC(=O)Nc1ncc2c(n1)CC(C)(C)CC2=O	.	-19.4	.	5.63*	8.9	-2.9	0.00575	0.00494	0.0311	0.00745	0.0191	0.0112
C/C(=N/NC(N)=S)c1ccc(Br)s1	-0.5	1.4	.	19.3*	2.8	-13.7	0.0108	0.0324*	0.0307	0.0138*	0.0271	?
COc1ccc(NC(=O)CC2C(=O)N(c3cccc(OC)c3)C(=O)N2CCC(C)C)cc1 (stereo unspecified)	-3.1	-6.1	3.5	.	0.5	3.2	.	.	.	.	.	.
CCOC(=O)N1CCC(NC(=O)c2cc(C(=O)Nc3ccc(S(=O)(=O)N4CCOCC4)cc3)ccc2CO)CC1	0.2	-17.9	.	1.03	16.4	2.4	.	.	.	.	.	.
CC(C)(C)C(=O)/C=c1\[nH]c(=O)/c(=C\c2ccccc2F)s1	7.6	-32.0	.	18.1*	-12.5	1.7	0.00776	0.0237*	0.0379*	0.0149*	0.0315*	0.0179*
COCCNC(=S)N/N=C1\CC(C)CC(C)(C)C1 (stereo unspecified)	-0.4	-32.7	.	-0.499	19.5	4.7	.	.	.	.	.	.
O=C(c1ccc(N2CCCCCC2)c([N+](=O)[O-])c1)N1CCc2ccccc21	-7.0	-8.2	-0.9	-6.68*	17.7	9.6	0.0155	?	0.0232*	0.0071	0.0118	0.00942
COc1ccc(CN2CCN(c3ccccn3)CC2)c(OC)c1	-4.1	-26.2	7.4	0.106	-14.9	-23.1	.	.	.	.	.	.
Oc1ccc(/C=N/N2CCN(C3c4ccccc4-c4ccccc43)CC2)cc1O	.	-28.2	.	-0.579	1.7	9.6	.	.	.	.	.	.
CC1CCN(c2nc3ccc(C(=O)N4CCN(Cc5ccc6c(c5)OCO6)CC4)cc3s2)CC1	6.4	-25.8	3.6	0.338	6.4	-0.2	.	.	.	.	.	.
CCN(CC)C(=O)CSc1nc(N)c(C#N)c(-c2cccs2)c1C#N	-5.6	-25.0	1.9	-0.48	-19.0	-4.4	.	.	.	.	.	.
COc1ccc(NC(=O)c2cccn(CC=C(C)C)c2=O)cc1	1.3	10.3	.	-1.36	17.6	15.8	.	.	.	.	.	.
O=c1nc(Nc2cccc(Cl)c2)oc2cc(Cl)oc(=O)c12	.	-19.9	.	-4.53*	10.5	12.8	0.00622	0.00485	0.029	0.00646	?	0.0102
O=C1CC(c2ccc(F)cc2)Sc2nc(C34CC5CC(CC(C5)C3)C4)nn21 (stereo unspecified)	-3.8	-6.2	3.2	0.468	-7.3	-5.4	.	.	.	.	.	.
Cc1ccc(-c2csc(NC(=O)CCNC(=O)c3ccccc3Cl)n2)cc1	-2.2	-7.5	-1.9	-3.78*	-1.8	3.3	0.00613	0.00466	?	0.0076	?	0.0101
COc1ccc(CNC(=O)CSc2nc3[nH]ncc3c(=O)n2-c2ccccc2Br)cc1	-2.1	-22.0	.	-0.167	2.7	3.6	.	.	.	.	.	.
CC(C)OCCCn1c(=S)[nH]c2ncccc2c1=O	-1.3	-19.7	1.2	13.2*	1.8	8.0	0.0166*	0.0339*	0.031	0.0163*	0.0302*	0.0123*
O=C(CSc1nnc(-c2ccc(O)cc2)n1Cc1ccco1)N1CCc2ccccc2C1	-5.9	-18.1	2.1	-3.7*	-30.3	-7.0	0.00711	0.00403	0.0231*	0.00686	0.0133*	0.00995
CCOCC(=O)Nc1nc(-c2ccccc2)c(CC)s1	-4.8	-10.9	-1.3	0.704	12.1	-4.6	.	.	.	.	.	.
COc1ccc(/C(O)=C2/C(=O)C(=O)N(c3ncccn3)C2c2ccc(C(C)(C)C)cc2)cc1 (stereo unspecified)	4.7	-8.8	.	-0.0953	-14.7	-2.4	.	.	.	.	.	.
Cc1ccc(S(=O)(=O)NCc2csc(-c3cccs3)n2)cc1	.	-18.9	.	-2.12*	-15.7	-17.5	0.0054	0.00354	0.0224*	0.0063	0.012*	?
CN(c1cccc(NC(=O)c2ccc(C(C)(C)C)cc2)c1)S(C)(=O)=O	3.2	-22.4	.	0.97	4.9	5.0	.	.	.	.	.	.
Cc1ccc2cccc(OCC(=O)Nc3ccc4c(c3)OCO4)c2n1	-3.7	-6.9	.	-5.94*	-23.4	-26.5	?	0.00597	0.0288	0.00624	0.0139*	0.0101
CCNC(=S)NNC(=O)c1csc2c1CCC(C)C2 (stereo unspecified)	-0.7	-20.2	-1.9	0.367	5.0	8.0	.	.	.	.	.	.
COc1ccc([N+](=O)[O-])cc1NS(=O)(=O)c1ccc(Cl)c(C(=O)Nc2sc3c(c2C#N)CCCCC3)c1	2.4	-10.0	.	0.253	13.7	-9.7	.	.	.	.	.	.
SMILES	NPY Y1 blocker	Furin inh	NPY Y2 blocker	KCC2 mod	NPY1 pot ag	NPY-Y2 PAM-ag	KCC2 sec1	KCC2 bumet counter	KCC2 secondary2	HEK counter1	KCC2 ouabain	HEK293 Tl flux2
COc1ccc(CN2CN=C(Nc3nc4ccccc4s3)NC2)cc1	2.7	-14.4	2.8	-5.45*	-9.2	-5.4	0.00566	0.00466	0.029	0.00743	0.0189	0.0107
CCNc1nc2ccccc2[nH]1	-4.6	-23.4	0.9	.	5.5	3.2	.	.	.	.	.	.
CN(C(=S)NC(=O)c1ccc(Br)o1)c1ccccc1	3.0	-13.8	3.1	7.71*	-7.4	8.2	0.00648	0.0204*	0.0398*	0.0201*	0.0306*	0.0228*
CCN(CC)CCn1c(=S)[nH]c2cc3c(cc2c1=O)OCO3	6.0	-14.5	0.2	1.02	0.0	-14.0	.	.	.	.	.	.
O=C(NNC1=Nc2ccccc2SC1)c1ccc(F)cc1	.	-22.0	.	1.06	-20.9	1.8	.	.	.	.	.	.
S=C(Nc1cccc2ccccc12)NC1CCCCC1	3.3	-31.0	.	-0.00348	-11.4	-17.0	.	.	.	.	.	.
CCCn1nnc(NC(=O)C(C)Oc2ccc(Cl)cc2Cl)n1 (stereo unspecified)	4.3	-17.9	1.1	-0.026	8.7	-26.3	.	.	.	.	.	.
CC(=O)c1ccc(C(=O)Nc2nnc(-c3ccc(Cl)cc3)o2)cc1	.	-30.1	.	22.1*	.	.	0.0219*	0.0904*	?	0.0452*	0.0497*	0.0158*

Source: PubChem BioAssay (several laboratories)
